Experimental data reported in ChEMBL document CHEMBL1124370 (1989).
Activity calls are given as the source filed them. The rule behind the calls is not given here.

Legend:
[1] = biological target: Aldo-keto reductase family 1 member B1 (Bos taurus) (UniProt P16116); assay: Inhibition of aldose reductase in partially purified bovine lens preparation at 10e-6 M.
Outline: (§1)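 Aldose reductase partially purified from bovine lens, with the final chromatographic step of the earlier preparation omitted. Assay run in duplicate with test compound at 1 × 10^-6 M or 1 × 10^-7 M. Reported as % inhibition of enzymatic activity.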

[2] = biological target: Aldo-keto reductase family 1 member B1 (Bos taurus) (UniProt P16116); assay: […] inhibition of aldose reductase in partially purified bovine lens preparation at 10e-7 M concentration
Outline: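 Enzyme partially purified from bovine lens by a published method, with the final chromatographic step omitted. Test compound was added at 1×10^-6 or 1×10^-7 M. Assays were run in duplicate, and the read-out was % inhibition of enzymatic activity.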

Rattus norvegicus [3] = assay: […] inhibition of sorbitol accumulation in rat sciatic nerves at 10e-5 M concentration; assay type: functional, Sciatic nerve
Outline: (§2)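 Sciatic nerves were taken from male Sprague-Dawley rats (200–250 g) after CO2 euthanasia. Nerves were incubated 3 h at 37 °C under 95% air/5% CO2 in Hank's salts buffer, pH 7.4, with 50 mM glucose and (0–5)×10^-5 M compound, in triplicate. Nerve sorbitol was measured spectrofluorometrically in duplicate, and the read-out was % inhibition of sorbitol accumulation.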

Rattus norvegicus [4] = assay: […] inhibition of sorbitol accumulation in rat sciatic nerves at 10e-6 M concentration; NS=not significant; assay type: functional; conditions: Sciatic nerve; outline: as §2
Rattus norvegicus [5] = assay: In vivo inhibition of galactitol accumulation in the diaphragm of rat at a dose of 67 mg/kg/day; NS =not significant; assay type: functional, organism-based
Rattus norvegicus [6] = assay: In vivo inhibition of galactitol accumulation in the sciatic nerves of rat at a dose of 67 mg/kg/day; NS=not significant; assay type: functional, organism-based; conditions: Sciatic nerve
Rattus norvegicus [7] = assay: In vivo inhibition of galactitol accumulation in the sciatic nerves of rat at a dose of 48 mg/kg/day; NS=not significant; assay type: functional, organism-based; conditions: Sciatic nerve
Rattus norvegicus [8] = assay: In vivo inhibition of galactitol accumulation in the diaphragm of rat. at a dose of 48 mg/kg/day; NS =not significant; assay type: functional, organism-based
[9] = biological target: Aldo-keto reductase family 1 member B1 (Bos taurus) (UniProt P16116); assay: Inhibition of aldose reductase in partially purified bovine lens preparation at 10e-7 M concentration; outline: as §1
Rattus norvegicus [10] = assay: In vivo inhibition of galactitol accumulation in the sciatic nerves of rat at a dose of 100 mg/kg/day; assay type: functional; conditions: Sciatic nerve
Rattus norvegicus [11] = assay: In vivo inhibition of sorbitol accumulation in rat sciatic nerves at 10e-6 M concentration; assay type: functional, Sciatic nerve; outline: as §2
Rattus norvegicus [12] = assay: In vivo inhibition of galactitol accumulation in the diaphragm of rat at a dose of 100 mg/kg/day; assay type: functional
Rattus norvegicus [13] = assay: In vivo inhibition of galactitol accumulation in the sciatic nerves of rat at a dose of 107 mg/kg/day; assay type: functional; conditions: Sciatic nerve
Rattus norvegicus [14] = assay: In vivo inhibition of galactitol accumulation in the diaphragm of rat at a dose of 107 mg/kg/day; assay type: functional
Rattus norvegicus [15] = assay: In vivo inhibition of galactitol accumulation in the sciatic nerves of rat at a dose of 46 mg/kg/day; NS=not significant; assay type: functional, organism-based; conditions: Sciatic nerve
Rattus norvegicus [16] = assay: […] inhibition of sorbitol accumulation in rat sciatic nerves at 10e-5 M concentration; NS=not significant; assay type: functional; conditions: Sciatic nerve; outline: as §2
Rattus norvegicus [17] = assay: In vivo inhibition of galactitol accumulation in the diaphragm of rat at a dose of 46 mg/kg/day; NS =not significant; assay type: functional, organism-based
Rattus norvegicus [18] = assay: In vivo inhibition of galactitol accumulation in the diaphragm of rat. at a dose of 56 mg/kg/day; NS=not significant; assay type: functional, organism-based
Rattus norvegicus [19] = assay: In vivo inhibition of galactitol accumulation in the sciatic nerves of rat at a dose of 55 mg/kg/day; NS=not significant; assay type: functional, organism-based; conditions: Sciatic nerve
Rattus norvegicus [20] = assay: In vivo inhibition of galactitol accumulation in the sciatic nerves of rat at a dose of 105 mg/kg/day; NS=not significant; assay type: functional, organism-based; conditions: Sciatic nerve
Rattus norvegicus [21] = assay: In vivo inhibition of galactitol accumulation in the diaphragm of rat at a dose of 105 mg/kg/day; NS=not significant; assay type: functional, organism-based
Rattus norvegicus [22] = assay: In vivo inhibition of galactitol accumulation in the sciatic nerves of ratat a dose of 106 mg/kg/day; assay type: functional; conditions: Sciatic nerve
Rattus norvegicus [23] = assay: In vivo inhibition of galactitol accumulation in the diaphragm of rat at a dose of 106 mg/kg/day; assay type: functional
Rattus norvegicus [24] = assay: In vivo inhibition of galactitol accumulation in the sciatic nerves of rat at a dose of 100 mg/kg/day; NS=not significant; assay type: functional, organism-based; conditions: Sciatic nerve
Rattus norvegicus [25] = assay: In vivo inhibition of galactitol accumulation in the sciatic nerves of rat at a dose of 10 mg/kg/day; assay type: functional; conditions: Sciatic nerve
Rattus norvegicus [26] = assay: In vivo inhibition of galactitol accumulation in the sciatic nerves of rat at a dose of 27 mg/kg/day; assay type: functional; conditions: Sciatic nerve
Rattus norvegicus [27] = assay: In vivo inhibition of galactitol accumulation in the diaphragm of rat at a dose of 10 mg/kg/day; assay type: functional
Rattus norvegicus [28] = assay: In vivo inhibition of galactitol accumulation in the diaphragm of rat. at a dose of 27 mg/kg/day; assay type: functional

Structure (SMILES)	inhibition [1] [%]	Inhibition (Rattus norvegicus [3]) [%]	inhibition (Rattus norvegicus [4])	inhibition [9] [%]	Inhibition (Rattus norvegicus [11]) [%]	further results
COc1ccc2c(C(=O)N(CC(=O)O)C(=O)OCc3ccccc3)cccc2c1C(F)(F)F	89	28	inactive			inhibition [2]: 66%; inhibition (Rattus norvegicus [5]): inactive; inhibition (Rattus norvegicus [6]): inactive
CCCOC(=O)N(CC(=O)O)C(=O)c1cccc2c(C(F)(F)F)c(OC)ccc12	90	62	inactive	81		inhibition (Rattus norvegicus [7]): inactive; inhibition (Rattus norvegicus [8]): inactive
COc1ccc2c(C(=O)N(CC(=O)O)C(C)=O)cccc2c1C(F)(F)F	91	62		61	40	inhibition in vivo at 100 mg/kg/day (Rattus norvegicus [10]): 36%; inhibition in vivo at 100 mg/kg/day (Rattus norvegicus [12]): 39%
COc1ccc2c(C(=O)N(C=O)CC(=O)O)cccc2c1C(F)(F)F	96	65		89	42	inhibition in vivo at 107 mg/kg/day (Rattus norvegicus [13]): 51%; inhibition in vivo at 107 mg/kg/day (Rattus norvegicus [14]): 82%
COc1ccc2c(C(=O)N(CC(=O)O)C(=O)OC(C)C)cccc2c1C(F)(F)F				35		inhibition (Rattus norvegicus [15]): inactive; inhibition (Rattus norvegicus [16]): inactive; inhibition (Rattus norvegicus [17]): inactive
COc1ccc2c(/C(=N/S(=O)(=O)c3ccc(Br)cc3)N(C)CC(=O)O)cccc2c1C(F)(F)F	53			5		inhibition (Rattus norvegicus [18]): inactive; inhibition (Rattus norvegicus [19]): inactive
COc1ccc2c(C(=O)N(CC(=O)O)C(=O)OCC(C)(C)C)cccc2c1C(F)(F)F	64	37		18	28	inhibition (Rattus norvegicus [20]): inactive; inhibition (Rattus norvegicus [21]): inactive
CSc1ccc2c(C(=O)N(C)CC(=O)O)cccc2c1C(F)(F)F	85	73		51	34	inhibition in vivo at 106 mg/kg/day (Rattus norvegicus [22]): 36%; inhibition in vivo at 106 mg/kg/day (Rattus norvegicus [23]): 73%
COc1ccc2c(C(=O)N(CC(=O)O)C(=O)N(C)C)cccc2c1C(F)(F)F	3	34	inactive			inhibition (Rattus norvegicus [24]): inactive; inhibition in vivo at 100 mg/kg/day (Rattus norvegicus [12]): 21%
CSc1ccc2c(C(=S)N(C)CC(=O)O)cccc2c1C(F)(F)F	95	93		71	72	inhibition in vivo at 10 mg/kg/day (Rattus norvegicus [25]): 26%; inhibition in vivo at 27 mg/kg/day (Rattus norvegicus [26]): 64%; inhibition in vivo at 10 mg/kg/day (Rattus norvegicus [27]): 86%; inhibition in vivo at 27 mg/kg/day (Rattus norvegicus [28]): 90%
